Assay type in all cases: functional
For test [1], the system named is Lysinibacillus sphaericus. In words: Antibacterial activity against gram positive Bacillus sphaericus (MTCC 11). In a few lines:
(§1)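 MICs were determined by broth dilution following National Committee for Clinical Laboratory (NCCL) standards. The same conditions were used for penicillin and streptomycin as reference agents.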

The subject of a further test is Klebsiella aerogenes. In words: Antibacterial activity against gram negative Klebsiella aerogenes(MTCC 39). In a few lines:
(§2)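 MIC determined by broth dilution per NCCL standards; test panel comprised Gram-positive Bacillus subtilis (MTCC 441), Bacillus sphaericus (MTCC 11), Staphylococcus aureus (MTCC 96) and Gram-negative Chromobacterium violaceum (MTCC 2656), Klebsiella aerogenes (MTCC 39), Pseudomonas aeruginosa (MTCC 741); highest concentration tested 200 μg/ml; penicillin and streptomycin run under identical conditions as reference agents.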

A further test relates to Staphylococcus aureus. In words: Antibacterial activity against gram positive Staphylococcus aureus(MTCC 96). The method, boiled down:
as §2

The test system of the next test is Bacillus subtilis. In words: Antibacterial activity against gram positive Bacillus subtilis MTCC 441. In a few lines:
as §2

Test [2] relates to Chromobacterium violaceum. Kind of test: Antibacterial activity against gram negative Chromobacterium violaceum(MTCC 2656). In a few lines: as §2
The test system of another test is Pseudomonas aeruginosa. Kind of test: Antibacterial activity against gram negative Pseudomonas aeruginosa (MTCC 741). The method, boiled down: as §1

Drawing on ChEMBL document CHEMBL1148560, “Synthesis and biological evaluation of novel C (7) modified chrysin analogues as antibacterial agents” (2006), this text covers MIC for 15 compounds.

Converted amounts (≈) assume the structure as drawn.

With `CN(C)CCCCCCOc1cc(O)c2c(=O)cc(-c3ccccc3)oc2c1`, the MIC (commonly the least concentration at which growth counts as inhibited) in test [1] was 12.5 µg/mL (≈ 32.8 µM); in the test on Klebsiella aerogenes, 25 µg/mL (≈ 65.5 µM); against Staphylococcus aureus, 25 µg/mL (≈ 65.5 µM); against Bacillus subtilis, 12.5 µg/mL (≈ 32.8 µM); in test [2] it was 25 µg/mL (≈ 65.5 µM).
On to `O=c1cc(-c2ccccc2)oc2cc(OCCCCCCN3CCOCC3)cc(O)c12`, for which the minimal inhibitory concentration (MIC) (in test [1]; against Klebsiella aerogenes; in the test with Staphylococcus aureus; with Bacillus subtilis; in test [2]) was 25 µg/mL (≈ 59 µM) throughout.
Take `CN(C)CCCOc1cc(O)c2c(=O)cc(-c3ccccc3)oc2c1`: the MIC in test [1] came to 12.5 µg/mL (≈ 36.8 µM); with Klebsiella aerogenes, 25 µg/mL (≈ 73.7 µM); against Staphylococcus aureus it was 12.5 µg/mL (≈ 36.8 µM); in the test on Bacillus subtilis it was 25 µg/mL (≈ 73.7 µM); in test [2] it was 12.5 µg/mL (≈ 36.8 µM).
With `O=c1cc(-c2ccccc2)oc2cc(OCCCCN3CCOCC3)cc(O)c12`, the MIC came out at 6.25 µg/mL (≈ 15.8 µM) in test [1]; 12.5 µg/mL (≈ 31.6 µM) in the test with Klebsiella aerogenes; 12.5 µg/mL (≈ 31.6 µM) in the test with Staphylococcus aureus; 6.25 µg/mL (≈ 15.8 µM) against Bacillus subtilis; 6.25 µg/mL (≈ 15.8 µM) in test [2].
In the case of `O=c1cc(-c2ccccc2)oc2cc(OCCCCCCN3CCCCC3)cc(O)c12`, the MIC in test [1] is 12.5 µg/mL (≈ 29.7 µM); against Klebsiella aerogenes, 25 µg/mL (≈ 59.3 µM); in the test with Staphylococcus aureus, 25 µg/mL (≈ 59.3 µM); against Bacillus subtilis, 25 µg/mL (≈ 59.3 µM); in test [2] it was 25 µg/mL (≈ 59.3 µM).
Regarding `CN1CCN(CCCOc2cc(O)c3c(=O)cc(-c4ccccc4)oc3c2)CC1`, the minimal inhibitory concentration (MIC) worked out at 12.5 µg/mL (≈ 31.7 µM) in test [1]; 25 µg/mL (≈ 63.4 µM) in the test on Klebsiella aerogenes; 25 µg/mL (≈ 63.4 µM) in the test with Staphylococcus aureus; 12.5 µg/mL (≈ 31.7 µM) against Bacillus subtilis; 12.5 µg/mL (≈ 31.7 µM) in test [2].
`O=c1cc(-c2ccccc2)oc2cc(OCCCN3CCCCC3)cc(O)c12`: the MIC in test [1] stood at 12.5 µg/mL (≈ 32.9 µM); in the test on Klebsiella aerogenes, 25 µg/mL (≈ 65.9 µM); in the test with Staphylococcus aureus it was 12.5 µg/mL (≈ 32.9 µM); with Bacillus subtilis, 25 µg/mL (≈ 65.9 µM); in test [2] it was 6.25 µg/mL (≈ 16.5 µM).
Consider `CN1CCN(CCCCOc2cc(O)c3c(=O)cc(-c4ccccc4)oc3c2)CC1`, for which the minimal inhibitory concentration (MIC) in test [1] came out at 6.25 µg/mL (≈ 15.3 µM); with Klebsiella aerogenes, 12.5 µg/mL (≈ 30.6 µM); against Staphylococcus aureus it was 12.5 µg/mL (≈ 30.6 µM); with Bacillus subtilis, 25 µg/mL (≈ 61.2 µM); in test [2], 6.25 µg/mL (≈ 15.3 µM).
`O=c1cc(-c2ccccc2)oc2cc(OCCCCN3CCCCC3)cc(O)c12`: the MIC was 12.5 µg/mL (≈ 31.8 µM) in test [1]; 25 µg/mL (≈ 63.5 µM) in the test with Klebsiella aerogenes; 25 µg/mL (≈ 63.5 µM) in the test on Staphylococcus aureus; 12.5 µg/mL (≈ 31.8 µM) in the test with Bacillus subtilis; 6.25 µg/mL (≈ 15.9 µM) in test [2].
On to `CN(C)CCCCOc1cc(O)c2c(=O)cc(-c3ccccc3)oc2c1`, for which the MIC is 6.25 µg/mL (≈ 17.7 µM) in test [1]; 25 µg/mL (≈ 70.7 µM) against Klebsiella aerogenes; 25 µg/mL (≈ 70.7 µM) in the test with Staphylococcus aureus; 6.25 µg/mL (≈ 17.7 µM) in the test with Bacillus subtilis; 12.5 µg/mL (≈ 35.4 µM) in test [2].
For `O=c1cc(-c2ccccc2)oc2cc(OCCCN3CCOCC3)cc(O)c12`, the MIC worked out at 12.5 µg/mL (≈ 32.8 µM) in test [1]; 25 µg/mL (≈ 65.5 µM) in the test on Klebsiella aerogenes; 25 µg/mL (≈ 65.5 µM) against Staphylococcus aureus; 12.5 µg/mL (≈ 32.8 µM) in the test with Bacillus subtilis; 12.5 µg/mL (≈ 32.8 µM) in test [2].
Take `CN1CCN(CCCCCCOc2cc(O)c3c(=O)cc(-c4ccccc4)oc3c2)CC1`: the MIC is 25 µg/mL (≈ 57.3 µM) in test [1]; 25 µg/mL (≈ 57.3 µM) against Klebsiella aerogenes; 12.5 µg/mL (≈ 28.6 µM) with Staphylococcus aureus; 25 µg/mL (≈ 57.3 µM) against Bacillus subtilis; 12.5 µg/mL (≈ 28.6 µM) in test [2].
`O=c1cc(-c2ccccc2)oc2cc(O)cc(O)c12` [CHRYSIN]: the MIC was determined as 25 µg/mL (≈ 98.3 µM) in test [1]; 50 µg/mL (≈ 197 µM) in the test with Klebsiella aerogenes; 50 µg/mL (≈ 197 µM) with Staphylococcus aureus; 50 µg/mL (≈ 197 µM) with Bacillus subtilis; 25 µg/mL (≈ 98.3 µM) in test [2].
As to `CC1(C)S[C@@H]2[C@H](NC(=O)Cc3ccccc3)C(=O)N2[C@H]1C(=O)O` [PENICILLIN G], the MIC is 3.12 µg/mL (≈ 9.35 µM) in test [1]; 6.25 µg/mL (≈ 18.7 µM) against Klebsiella aerogenes; 1.56 µg/mL (≈ 4.67 µM) against Staphylococcus aureus; 1.56 µg/mL (≈ 4.67 µM) in the test with Bacillus subtilis; 6.25 µg/mL (≈ 18.7 µM) against Pseudomonas aeruginosa; 12.5 µg/mL (≈ 37.4 µM) in test [2].
Take `CN[C@@H]1[C@H](O[C@H]2[C@H](O[C@H]3[C@H](O)[C@@H](O)[C@H](N=C(N)N)[C@@H](O)[C@@H]3N=C(N)N)O[C@@H](C)[C@]2(O)C=O)O[C@@H](CO)[C@H](O)[C@H]1O` [STREPTOMYCIN]: the minimum inhibitory concentration (MIC) was 12.5 µg/mL (≈ 21.5 µM) in test [1]; 1.56 µg/mL (≈ 2.69 µM) against Klebsiella aerogenes; 6.25 µg/mL (≈ 10.7 µM) in the test on Staphylococcus aureus; 6.25 µg/mL (≈ 10.7 µM) with Bacillus subtilis; 1.56 µg/mL (≈ 2.69 µM) with Pseudomonas aeruginosa; 3.12 µg/mL (≈ 5.37 µM) in test [2].
